The source of these data is ChEMBL document CHEMBL1133594, “Structure-function studies on the new growth hormone-releasing peptide, ghrelin: minimal sequence of ghrelin necessary for activation of growth hormone secretagogue receptor 1a” (J Med Chem, 2000).

Residues, ends and D or L forms follow the SMILES beside them. *: point of attachment. Octanoyl = CCCCCCCC(=O)*

The target of assay [1] is Growth hormone secretagogue receptor type 1 (Homo sapiens, UniProt Q92847). The assay can be described thus: Binding affinity to cloned human growth hormone secretagogue receptor type 1 in a competitive binding assay with [35S]MK-0677 as a radiolabeled ligand. The essentials:
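Competition filter binding on crude membranes from HEK293-aequorin stable cells expressing hGHSR1a, 4 µg membrane protein/well. Bound membranes were filtered on 0.5% polyethylenimine-prewet GF/C filters, washed 8 times and counted by scintillation.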

In assay [2] the test system is HEK293. The assay can be described thus: Effective dose measuring intracellular calcium elevation in HEK293 cells. It counts as functional, cell-based. Conditions: Homo sapiens. The gist of the method:
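Apo-aequorin was charged 1 h with 10 µM coelenterazine and 300 µM reduced glutathione in ECB buffer, pH 7.4. 5 × 10^4 cells were injected onto peptide and light integrated over 30 s, then Triton X-100 lysis (0.1% final) read over 10 s. Fractional response = challenge/total luminescence.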
Background: A change in cytosolic calcium serves as a functional read-out for many receptors and channels.

In assay [3] the test system is HEK293. The assay can be described thus: Percent activation at 10 uM relative to ghrelin to measure intracellular calcium elevation in HEK293 cells. Format: functional, Homo sapiens.

Sequence of Growth hormone secretagogue receptor type 1 (Q92847 whole entry): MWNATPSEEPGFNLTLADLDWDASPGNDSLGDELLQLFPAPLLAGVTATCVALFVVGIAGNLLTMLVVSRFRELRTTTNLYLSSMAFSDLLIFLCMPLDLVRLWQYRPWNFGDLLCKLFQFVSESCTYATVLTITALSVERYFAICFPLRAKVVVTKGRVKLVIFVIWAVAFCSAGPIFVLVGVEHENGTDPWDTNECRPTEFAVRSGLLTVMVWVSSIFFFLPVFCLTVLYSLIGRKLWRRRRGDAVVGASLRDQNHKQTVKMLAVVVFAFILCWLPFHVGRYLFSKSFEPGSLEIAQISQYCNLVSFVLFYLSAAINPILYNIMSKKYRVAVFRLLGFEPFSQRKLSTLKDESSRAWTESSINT

Consider `CCCCCCCC(=O)OC[C@H](NC(=O)[C@H](CO)NC(=O)CN)C(=O)N[C@@H](Cc1ccccc1)C(=O)N[C@@H](CC(C)C)C(=O)N[C@@H](CO)C(=O)N1CCC[C@H]1C(=O)N[C@@H](CCC(=O)O)C(=O)N[C@@H](Cc1c[nH]cn1)C(=O)N[C@@H](CCC(N)=O)C(=O)N[C@@H](CCCN=C(N)N)C(=O)N[C@H](C(=O)N[C@@H](CCC(N)=O)C(=O)N[C@@H](CCC(N)=O)C(=O)O)C(C)C` [listing 1 of 2 here], for which, in assay [1], the IC50 (as a rule, the concentration needed to halve the response being measured) was determined as 9.6 nM. In the assay on HEK293 [2], the EC50 (usually the concentration that produces a half-maximal response) stood at 17 nM.
On to `CCCCCCCC(=O)OC[C@H](NC(=O)[C@H](CO)NC(=O)CN)C(=O)N[C@@H](Cc1ccccc1)C(=O)N[C@@H](CC(C)C)C(=O)N[C@@H](CO)C(=O)N1CCC[C@H]1C(=O)N[C@@H](CCC(=O)O)C(=O)N[C@@H](Cc1c[nH]cn1)C(=O)N[C@@H](CCC(N)=O)C(=O)N[C@@H](CCCN=C(N)N)C(=O)N[C@H](C(=O)N[C@@H](CCC(N)=O)C(=O)N[C@@H](CCC(N)=O)C(=O)O)C(C)C` [listing 2 of 2 here], for which the Activation with HEK293 [3] turned out to be 97%.
Regarding `CCCCCCCC(=O)NC[C@H](NC(=O)[C@H](CO)NC(=O)CN)C(=O)N[C@@H](Cc1ccccc1)C(=O)N[C@@H](CC(C)C)C(=O)N[C@@H](CO)C(=O)N1CCC[C@H]1C(=O)N[C@@H](CCC(=O)O)C(=O)N[C@@H](Cc1c[nH]cn1)C(=O)N[C@@H](CCC(N)=O)C(=O)N[C@@H](CCCNC(=N)N)C(=O)N[C@H](C(=O)N[C@@H](CCC(N)=O)C(=O)N[C@@H](CCC(N)=O)C(=O)O)C(C)C` [listing 1 of 2 here], the IC50 in assay [1] turned out to be 8 nM. Moreover, the EC50 with HEK293 [2] worked out at 38 nM.
In the case of `CCCCCCCC(=O)NC[C@H](NC(=O)[C@H](CO)NC(=O)CN)C(=O)N[C@@H](Cc1ccccc1)C(=O)N[C@@H](CC(C)C)C(=O)N[C@@H](CO)C(=O)N1CCC[C@H]1C(=O)N[C@@H](CCC(=O)O)C(=O)N[C@@H](Cc1c[nH]cn1)C(=O)N[C@@H](CCC(N)=O)C(=O)N[C@@H](CCCNC(=N)N)C(=O)N[C@H](C(=O)N[C@@H](CCC(N)=O)C(=O)N[C@@H](CCC(N)=O)C(=O)O)C(C)C` [listing 2 of 2 here], the Activation with HEK293 [3] came out at 102%.
For `CCCCCCCC(=O)OC[C@H](NC(=O)[C@H](CO)NC(=O)CN)C(=O)N[C@@H](Cc1ccccc1)C(=O)N[C@@H](CC(C)C)C(=O)N[C@@H](CO)C(=O)N1CCC[C@H]1C(=O)N[C@@H](CCC(=O)O)C(=O)N[C@@H](Cc1cnc[nH]1)C(=O)N[C@@H](CCC(N)=O)C(=O)N[C@@H](CCCNC(=N)N)C(=O)N[C@H](C(=O)N[C@@H](CCC(N)=O)C(=O)N[C@@H](CCC(N)=O)C(=O)N[C@@H](CCCNC(=N)N)C(=O)N[C@@H](CCCCN)C(=O)N[C@@H](CCC(=O)O)C(=O)N[C@@H](CO)C(=O)N[C@@H](CCCCN)C(=O)N[C@@H](CCCCN)C(=O)N1CCC[C@H]1C(=O)N1CCC[C@H]1C(=O)N[C@@H](C)C(=O)N[C@@H](CCCCN)C(=O)N[C@@H](CC(C)C)C(=O)N[C@@H](CCC(N)=O)C(=O)N1CCC[C@H]1C(=O)N[C@@H](CCCNC(=N)N)C(=O)O)C(C)C`, the Activation in the assay on HEK293 [3] was found to be 100%.
As for `CC(C)C[C@H](NC(=O)[C@H](CCCCN)NC(=O)[C@H](C)NC(=O)[C@@H]1CCCN1C(=O)[C@@H]1CCCN1C(=O)[C@H](CCCCN)NC(=O)[C@H](CCCCN)NC(=O)[C@H](CO)NC(=O)[C@H](CCC(=O)O)NC(=O)[C@H](CCCCN)NC(=O)[C@H](CCCNC(=N)N)NC(=O)[C@H](CCC(N)=O)NC(=O)[C@H](CCC(N)=O)NC(=O)[C@@H](NC(=O)[C@H](CCCNC(=N)N)NC(=O)[C@H](CCC(N)=O)NC(=O)[C@H](Cc1cnc[nH]1)NC(=O)[C@H](CCC(=O)O)NC(=O)[C@@H]1CCCN1C(=O)[C@H](CO)NC(=O)[C@H](CC(C)C)NC(=O)[C@H](Cc1ccccc1)NC(=O)[C@H](CO)NC(=O)[C@H](CO)NC(=O)CN)C(C)C)C(=O)N[C@@H](CCC(N)=O)C(=O)N1CCC[C@H]1C(=O)N[C@@H](CCCNC(=N)N)C(=O)O`, in the assay on HEK293 [3], the Activation is on record as 41%. The EC50 in the assay on HEK293 [2] is more than 10000 nM.
In turn, `CCCCCCCC(=O)NC[C@H](NC(=O)[C@H](CO)NC(=O)CN)C(=O)N[C@@H](Cc1ccccc1)C(=O)N[C@@H](CC(C)C)C(=O)N[C@@H](CO)C(=O)N1CCC[C@H]1C(=O)N[C@@H](CCC(=O)O)C(=O)N[C@@H](Cc1cnc[nH]1)C(=O)N[C@@H](CCC(N)=O)C(=O)N[C@@H](CCCNC(=N)N)C(=O)N[C@H](C(=O)N[C@@H](CCC(N)=O)C(=O)N[C@@H](CCC(N)=O)C(=O)N[C@@H](CCCNC(=N)N)C(=O)N[C@@H](CCCCN)C(=O)N[C@@H](CCC(=O)O)C(=O)N[C@@H](CO)C(=O)N[C@@H](CCCCN)C(=O)N[C@@H](CCCCN)C(=O)N1CCC[C@H]1C(=O)N1CCC[C@H]1C(=O)N[C@@H](C)C(=O)N[C@@H](CCCCN)C(=O)N[C@@H](CC(C)C)C(=O)N[C@@H](CCC(N)=O)C(=O)N1CCC[C@H]1C(=O)N[C@@H](CCCNC(=N)N)C(=O)O)C(C)C` had an IC50 in assay [1] of 0.42 nM. Further, in the assay on HEK293 [3], the Activation amounted to 105%. Besides, the EC50 with HEK293 [2] came out at 31 nM.
`CC(C)C[C@H](NC(=O)[C@H](CCCCN)NC(=O)[C@H](C)NC(=O)[C@@H]1CCCN1C(=O)[C@@H]1CCCN1C(=O)[C@H](CCCCN)NC(=O)[C@H](CCCCN)NC(=O)[C@H](CO)NC(=O)[C@H](CCC(=O)O)NC(=O)[C@H](CCCCN)NC(=O)[C@H](CCCNC(=N)N)NC(=O)[C@H](CCC(N)=O)NC(=O)[C@H](CCC(N)=O)NC(=O)[C@@H](NC(=O)[C@H](CCCNC(=N)N)NC(=O)[C@H](CCC(N)=O)NC(=O)[C@H](Cc1cnc[nH]1)NC(=O)[C@H](CCC(=O)O)NC(=O)[C@@H]1CCCN1C(=O)[C@H](CO)NC(=O)[C@H](CC(C)C)NC(=O)[C@H](Cc1ccccc1)NC(=O)[C@H](COC(=O)CC12CC3CC(CC(C3)C1)C2)NC(=O)[C@H](CO)NC(=O)CN)C(C)C)C(=O)N[C@@H](CCC(N)=O)C(=O)N1CCC[C@H]1C(=O)N[C@@H](CCCNC(=N)N)C(=O)O`: the Activation in the assay with HEK293 [3] worked out at 95%.
In turn, `CCCCCCCC(=O)OC[C@H](NC(=O)[C@H](CO)NC(C)=O)C(=O)N[C@@H](Cc1ccccc1)C(=O)N[C@@H](CC(C)C)C(N)=O` (Ac-SS(Octanoyl)FL-NH2) returned an IC50 in assay [1] of more than 2000 nM. Besides, the Activation with HEK293 [3] worked out at 30%. For the same compound, the EC50 with HEK293 [2] came to 1150 nM.
Taken in the same sequence, the figures for `CCCCCCCC(=O)OC[C@H](NC(C)=O)C(=O)N[C@@H](Cc1ccccc1)C(=O)N[C@@H](CC(C)C)C(N)=O` (Ac-Ser(Octanoyl)-Phe-Leu-NH2) were more than 10000 nM, 29% and 2500 nM.
Taken in the same sequence, the figures for `CCCCCCCC(=O)OC[C@H](NC(=O)[C@H](CO)NC(C)=O)C(=O)N[C@@H](Cc1ccccc1)C(N)=O` (Ac-Ser-Ser(Octanoyl)-Phe-NH2) were more than 10000 nM, 28% and more than 10000 nM.
Take `CCCCCCCC(=O)OC[C@H](NC(=O)[C@H](CO)NC(=O)CN)C(=O)N[C@@H](Cc1ccccc1)C(N)=O` (H-GSS(Octanoyl)F-NH2): the Activation in the assay on HEK293 [3] is on record as 91%. The EC50 with HEK293 [2] came out at 72 nM.
For `CCCCCCCC(=O)OC[C@H](NC(=O)[C@H](CO)NC(=O)CN)C(=O)N[C@@H](Cc1ccccc1)C(=O)N[C@@H](CC(C)C)C(N)=O` (H-GSS(Octanoyl)FL-NH2), the Activation in the assay on HEK293 [3] is reported as 11.5%. In the assay on HEK293 [2], the EC50 was determined as 11.5 nM.
As to `CCCCCCCC(=O)OC[C@H](NC(=O)[C@H](CO)NC(=O)CN)C(=O)N[C@@H](Cc1ccccc1)C(=O)N[C@@H](CC(C)C)C(=O)N[C@@H](CO)C(=O)N1CCC[C@H]1C(=O)N[C@@H](CCC(=O)O)C(=O)N[C@@H](Cc1c[nH]cn1)C(=O)N[C@@H](CCC(N)=O)C(=O)N[C@@H](CCCNC(=N)N)C(=O)N[C@H](C(=O)N[C@@H](CCC(N)=O)C(=O)N[C@@H](CCC(N)=O)C(=O)N[C@@H](CCCNC(=N)N)C(=O)N[C@@H](CCCCN)C(=O)N[C@@H](CCC(=O)O)C(=O)N[C@@H](CO)C(N)=O)C(C)C` (H-GSS(Octanoyl)FLSPEHQRVQQRKES-NH2) [listing 1 of 2 here], in assay [1], the IC50 came to 0.77 nM. Besides, the EC50 in the assay with HEK293 [2] came out at 22 nM.
Turning to `CCCCCCCC(=O)OC[C@H](NC(=O)[C@H](CO)NC(=O)CN)C(=O)N[C@@H](Cc1ccccc1)C(=O)N[C@@H](CC(C)C)C(=O)N[C@@H](CO)C(=O)N1CCC[C@H]1C(=O)N[C@@H](CCC(=O)O)C(=O)N[C@@H](Cc1c[nH]cn1)C(=O)N[C@@H](CCC(N)=O)C(=O)N[C@@H](CCCNC(=N)N)C(=O)N[C@H](C(=O)N[C@@H](CCC(N)=O)C(=O)N[C@@H](CCC(N)=O)C(=O)N[C@@H](CCCNC(=N)N)C(=O)N[C@@H](CCCCN)C(=O)N[C@@H](CCC(=O)O)C(=O)N[C@@H](CO)C(N)=O)C(C)C` (H-GSS(Octanoyl)FLSPEHQRVQQRKES-NH2) [listing 2 of 2 here], in the assay with HEK293 [3], the Activation turned out to be 92%.
For `CCCCCCCC(=O)OC[C@H](NC(=O)[C@H](CO)NC(=O)CN)C(=O)N[C@@H](Cc1ccccc1)C(=O)N[C@@H](CC(C)C)C(=O)N[C@@H](CO)C(=O)N1CCC[C@H]1C(=O)N[C@@H](CCC(=O)O)C(=O)N[C@@H](Cc1c[nH]cn1)C(=O)N[C@@H](CCC(N)=O)C(=O)N[C@@H](CCCN=C(N)N)C(=O)N[C@H](C(=O)N[C@@H](CCC(N)=O)C(=O)N[C@@H](CCC(N)=O)C(=O)N[C@@H](CCCN=C(N)N)C(=O)N[C@@H](CCCCN)C(=O)N[C@@H](CCC(=O)O)C(=O)N[C@@H](CO)C(=O)N[C@@H](CCCCN)C(=O)N[C@@H](CCCCN)C(=O)N1CCC[C@H]1C(=O)N1CCC[C@H]1C(=O)N[C@@H](C)C(N)=O)C(C)C` (H-GSS(Octanoyl)FLSPEHQRVQQRKESKKPPA-NH2), the Activation with HEK293 [3] amounted to 100%. Moreover, the EC50 in the assay on HEK293 [2] worked out at 15 nM.
In the case of `CCCCCCCC(=O)OC[C@H](NC(=O)[C@H](CO)NC(=O)CN)C(N)=O` (H-Gly-Ser-Ser(Octanoyl)-NH2), the IC50 in assay [1] is more than 10000 nM. In addition, the Activation in the assay with HEK293 [3] was determined as 28%. Further, the EC50 in the assay with HEK293 [2] was more than 10000 nM.
